# According to ChEMBL document CHEMBL1124896, “Synthesis and antitumor activity of novel 4-demethoxyanthracyclines” (1990):
# Key:
# Format in all cases: functional, Mus musculus
# Details in all cases: route intraperitoneal
# L1210 (1565) [1] = assay: Antitumor activity against L-1210 leukemia cell line in BDF1 mice after injecting 2 mg/kg ip dose
# Summary of the method: (§1)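 Female BDF1 mice received 10⁵ viable L-1210 ascites cells ip. Aqueous test compound was given ip starting the same day, daily five times a week for 4 weeks or until death, with five mice per dose. Read-out was T/C, the mean survival time of treated mice over untreated controls. Mice alive at 4 weeks were counted as long-term survivors.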
# L1210 (1565) [2] = assay: Antitumor activity against L-1210 leukemia cell line in BDF1 mice after injecting 0.125 mg/kg ip dose; summary of the method: as §1
# L1210 (1565) [3] = assay: Antitumor activity against L-1210 leukemia cell line in BDF1 mice after injecting 8 mg/kg ip dose; summary of the method: as §1
# L1210 (1565) [4] = assay: Antitumor activity against L-1210 leukemia cell line in BDF1 mice after injecting 0.25 mg/kg ip dose; summary of the method: as §1
# P388 [5] = assay: Antitumor activity against P-388 leukemia cell line in BDF1 mice after injecting 4 mg/kg ip dose
# L1210 (1565) [6] = assay: Antitumor activity against L-1210 leukemia cell line in BDF1 mice after injecting 0.5 mg/kg ip dose; summary of the method: as §1
# L1210 (1565) [7] = assay: Antitumor activity against L-1210 leukemia cell line in BDF1 mice after injecting 4 mg/kg ip dose; summary of the method: as §1
# P388 [8] = assay: Antitumor activity against P-388 leukemia cell line in BDF1 mice after injecting 8.0 mg/kg ip dose
# P388 [9] = assay: Antitumor activity against P-388 leukemia cell line in BDF1 mice after injecting 0.38 mg/kg ip dose
# P388 [10] = assay: Antitumor activity against P-388 leukemia cell line in BDF1 mice after injecting 2.4 mg/kg ip dose
# L1210 (1565) [11] = assay: Antitumor activity against L-1210 leukemia cell line in BDF1 mice after injecting 0.05 mg/kg ip dose; summary of the method: as §1
# L1210 (1565) [12] = assay: Antitumor activity against L-1210 leukemia cell line in BDF1 mice after injecting 16 mg/kg ip dose; summary of the method: as §1
# L1210 (1565) [13] = assay: Antitumor activity against L-1210 leukemia cell line in BDF1 mice after injecting 2.0 mg/kg ip dose; summary of the method: as §1
# P388 [14] = assay: Antitumor activity against P-388 leukemia cell line in BDF1 mice after injecting 6.25 mg/kg ip dose
# P388 [15] = assay: Antitumor activity against P-388 leukemia cell line in BDF1 mice after injecting 3.0 mg/kg ip dose
# L1210 (1565) [16] = assay: Antitumor activity against L-1210 leukemia cell line in BDF1 mice after injecting 0.1 mg/kg ip dose; summary of the method: as §1
structure (smiles),measurement,setting,value
CCCNC(=O)[C@]1(O)Cc2c(O)c3c(c(O)c2[C@@H](OC2CC(N)C(O)C(C)O2)C1)C(=O)c1ccccc1C3=O.Cl (stereo not given in full),T/C,L1210 (1565) [1],120%
C[C@@H]1O[C@@H](O[C@H]2C[C@](O)([C@@H](C)O)Cc3c(O)c4c(c(O)c32)C(=O)c2ccccc2C4=O)C[C@@H](N)[C@@H]1O.Cl,T/C,L1210 (1565) [2],250%
CC1OC(O[C@H]2C[C@](O)(C(=O)NOCc3ccccc3)Cc3c(O)c4c(c(O)c32)C(=O)c2ccccc2C4=O)CC(N)C1O.Cl (stereo not given in full),T/C,L1210 (1565) [3],100%
COC1C(N)CC(O[C@H]2C[C@](O)(C(C)=O)Cc3c(O)c4c(c(O)c32)C(=O)c2ccccc2C4=O)OC1C.Cl (stereo not given in full),T/C,L1210 (1565) [4],230%
CC[C@@]1(O)Cc2c(O)c3c(c(O)c2[C@@H](O[C@H]2C[C@H](N)[C@@H](O)[C@H](C)O2)C1)C(=O)c1ccccc1C3=O.Cl,T/C,P388 [5],184%
same,T/C,L1210 (1565) [6],460%
CC1OC(O[C@H]2C[C@](O)(C(=O)NCc3ccccc3)Cc3c(O)c4c(c(O)c32)C(=O)c2ccccc2C4=O)CC(N)C1O.Cl (stereo not given in full),T/C,L1210 (1565) [7],130%
COc1cccc2c1C(=O)c1c(O)c3c(c(O)c1C2=O)C[C@@](O)(C(C)=O)C[C@@H]3O[C@H]1C[C@H](N)[C@H](O)[C@H](C)O1 [DAUNORUBICIN],T/C,P388 [8],143%
same,T/C,L1210 (1565) [6],290%
C[C@@H]1OC(O[C@H]2C[C@](O)(CO)Cc3c(O)c4c(c(O)c32)C(=O)c2ccccc2C4=O)C[C@H](N)[C@H]1O.Cl (stereo not given in full),T/C,L1210 (1565) [2],340%
same,T/C,P388 [9],174%
C[C@@H]1O[C@@H](O[C@H]2C[C@](O)([C@H](C)O)Cc3c(O)c4c(c(O)c32)C(=O)c2ccccc2C4=O)C[C@@H](N)[C@@H]1O.Cl (stereo in doubt; 36),T/C,L1210 (1565) [2]; 0.125 mg/kg,360%
C[C@@H]1O[C@@H](O[C@H]2C[C@](O)([C@H](C)O)Cc3c(O)c4c(c(O)c32)C(=O)c2ccccc2C4=O)C[C@@H](N)[C@@H]1O.Cl (stereo in doubt; 25),T/C,L1210 (1565) [2]; 0.125 mg/kg,220%
CC(=O)[C@]1(O)Cc2c(O)c3c(c(O)c2[C@@H](O[C@H]2C[C@@H](N)[C@H](O)[C@H](C)O2)C1)C(=O)c1ccccc1C3=O.Cl,T/C,P388 [10],174%
same,T/C,L1210 (1565) [11],230%
CC1OC(O[C@H]2C[C@](O)(C(=O)Nc3ccccc3)Cc3c(O)c4c(c(O)c32)C(=O)c2ccccc2C4=O)CC(N)C1O.Cl (stereo not given in full),T/C,L1210 (1565) [12],120%
COc1cccc2c1C(=O)c1c(O)c3c(c(O)c1C2=O)C[C@@](O)(C(=O)CO)C[C@@H]3O[C@H]1C[C@H](N)[C@H](O)[C@H](C)O1 [DOXORUBICIN],T/C,P388 [8],174%
same,T/C,L1210 (1565) [13],330%
CC1CC(N)CC(O[C@H]2C[C@](O)(CO)Cc3c(O)c4c(c(O)c32)C(=O)c2ccccc2C4=O)O1.Cl (stereo not given in full),T/C,L1210 (1565) [2],280%
C[C@@H]1O[C@@H](O[C@H]2C[C@@](C)(O)Cc3c(O)c4c(c(O)c32)C(=O)c2ccccc2C4=O)C[C@@H](N)[C@@H]1O.Cl,T/C,P388 [14],192%
same,T/C,L1210 (1565) [6],400%
CC1OC(O[C@H]2C[C@](O)(C(=O)N(C)c3ccccc3)Cc3c(O)c4c(c(O)c32)C(=O)c2ccccc2C4=O)CC(N)C1O.Cl (stereo not given in full),T/C,L1210 (1565) [12],120%
C[C@@H]1O[C@@H](O[C@H]2C[C@](O)([C@H](C)O)Cc3c(O)c4c(c(O)c32)C(=O)c2ccccc2C4=O)C[C@@H](N)[C@@H]1O.Cl (stereo in doubt; 35),T/C,L1210 (1565) [2]; 0.125 mg/kg,270%
CC1OC(O[C@H]2C[C@](O)(CCO)Cc3c(O)c4c(c(O)c32)C(=O)c2ccccc2C4=O)CC(N)C1O.Cl (stereo not given in full),T/C,L1210 (1565) [4],450%
CC[C@@]1(O)Cc2c(O)c3c(c(O)c2[C@@H](O[C@H]2C[C@H](N)[C@H](O)[C@H](C)O2)C1)C(=O)c1ccccc1C3=O.Cl,T/C,P388 [15],155%
same,T/C,L1210 (1565) [6],420%
C[C@@H]1OC(O[C@H]2C[C@](O)(CO)Cc3c(O)c4c(c(O)c32)C(=O)c2ccccc2C4=O)C[C@H](N)[C@@H]1O.Cl (stereo not given in full),T/C,L1210 (1565) [16],230%
CC(=O)[C@]1(O)Cc2c(O)c3c(c(O)c2[C@@H](O[C@H]2C[C@@H](N)[C@@H](O)[C@H](C)O2)C1)C(=O)c1ccccc1C3=O.Cl,T/C,L1210 (1565) [6],240%
C[C@@H]1O[C@@H](O[C@H]2C[C@@](C)(O)Cc3c(O)c4c(c(O)c32)C(=O)c2ccccc2C4=O)C[C@@H](N)[C@H]1O.Cl,T/C,L1210 (1565) [1],470%
COC1C(N)CC(O[C@H]2C[C@](O)(CO)Cc3c(O)c4c(c(O)c32)C(=O)c2ccccc2C4=O)OC1C.Cl (stereo not given in full),T/C,L1210 (1565) [2],350%
